Assay outcomes as filed in PubChem BioAssay.
MT stabilizer: microtubule stabilizers in HeLa cells, primary screen, imaging, high-content imaging; 200,000 compounds, 0.83% hits; HeLa tubulin immunostaining HCS, 24 h; share of cells brighter than vehicle mean+2SD; % tubulin-high responders, % at 10 µM;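 active = plate Z-score above 3 for both tubulin-high and condensed-nucleus cell shares, with cell loss under 80%, at 10 µM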;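 note: anti alpha tubulin signal scored within the nucleus-defined area of each cell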
bCat nuc transl: modulators of beta-catenin nuclear translocation, primary screen, imaging, HeLa cells, immunofluorescence, high-content; 190,000 compounds, 0.3% hits; AID 1665, 2009; nuclear translocation activity, % at 5 µM;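 active = nuclear translocation activity above 50% at 5 µM, with a well cell count of 50 or more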;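 note: per-cell ratio of nuclear to cytoplasmic median beta-catenin stain intensity; plate controls were DMSO negative control for no effect and GSK-3 inhibitor IX positive control for full effect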
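Technique: fluorescence imaging of beta-catenin antibody stain plus DAPI / Material: human HeLa cell line / Incubation: compound treatment 24 h, 37°C, 5% CO2 / Read-out basis: % activation of per-cell nuclear versus cytoplasmic median beta-catenin signal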
Lmaj promast: Leishmania major promastigote growth inhibition, primary screen; inhibition, % at 10 µM; AID 1063, 2008; Leishmania major promastigotes, resazurin fluorescence viability; 200,000 compounds, 9% hits; in the data active = inhibition above about 50%;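 note: promastigotes grown with compound for 44 hours at 28 °C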
Dynein cargo inh: inhibitors of GR-EGFP nuclear translocation, primary screen, dynein cargo transport inhibitor project, imaging, high-content, 3617.4 mouse cells; AID 1381, 2008; z-score, hits read low; test concentration mostly 20 µM; stimulated with dexamethasone, 1 µM; stronger effect = lower value; 220,000 compounds, 0.47% hits;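 active = plate z-score of nuclear minus cytoplasmic receptor signal below a set negative limit, without overly bright fluorescence or cell loss, cut at about -3.5 in these data, passing the limit was not always enough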;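 note: z-score of nuclear minus cytoplasmic ring GR-EGFP intensity difference per well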
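Buffer or medium: tet-free medium with charcoal-stripped serum / Also added: dexamethasone agonist, 1.0 µM final, for 30 min / Timing: induction 48 h, compound 1 h, agonist 30 min / Measured by: high-content fluorescence imaging after fixation / Read-out: nuclear-to-cytoplasmic GR-EGFP distribution per well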
HSV augment: enhancers of HSV replication in host cells, fold increase, host cell viability | HSV replication augmentation in cells | maximum fold increase | 220,000 compounds, 0.005% hits | AID 1956, 2009; in the data active = maximum fold increase above about 1.5; tested in PC3 cells
* marks the source's active call; other numbers are inactive results; i = inactive; nt = not tested or not shown; ! = not active in a repeat. This is a sample that favours compounds with a hit; in the whole collection about 8.9% have one here.

SMILES | MT stabilizer | bCat nuc transl | Lmaj promast | Dynein cargo inh | HSV augment
O=C(CNC(=O)c1ccc(S(=O)(=O)N2CCCC2)cc1)N/N=C/c1c(Cl)cccc1Cl | 7 | -3 | 83* | -0.71 | i
Cc1ccc(SCCNC(=S)Nc2cc(C)cc(C)c2)cc1 | 2 | nt | 65* | -0.81 | i
COc1ccc(-c2nn3c(-c4ccco4)nnc3s2)cc1OC | 2 | 1 | 88* | -0.59 | i
O=C(NCC1CCCO1)C(c1cccs1)N(Cc1ccccc1Cl)C(=O)c1ccc(-c2ccccc2)[nH]1 (stereo not given) | 3 | 2 | 100* | -0.53 | i
Cc1nn(-c2nc3ccccc3[nH]2)c(N)c1-c1ccccc1 | 4 | 0 | 91* | -0.67 | i
O=C(CCN1CCOCC1)c1ccc2c(c1)OCCO2 | 3 | -1 | 100* | -1.1 | i
CCN(CC)CCNC(=O)c1c(C)n(-c2ccccc2)c2cc(Br)c(OC)cc12 | 3 | 0 | 101* | -5.2 | i
O=C(CCC(=O)c1ccc(F)cc1)Nc1cccc(C(F)(F)F)c1 | 3 | -1 | -8 | -0.54 | i
S=C(NC1CCCCC1)N1CCN(Cc2ccccc2)CC1 | 1 | -1 | 2 | 0.24 | i
COc1ccc(Cc2nc(C(=O)NCc3ccccc3OC)cs2)cc1 | 1 | -1 | -1 | -0.67 | i
COC(=O)/C(=C/c1ccco1)NC(=O)c1ccco1 | 4 | 2 | 80* | 1.9 | i
COc1cccc(-c2nnc(SCc3ccc(C#N)cc3)n2Cc2ccco2)c1 | 6 | -4 | 12 | -0.24 | i
COc1ccc(-c2nc(-c3ccccc3)c(-c3cc([N+](=O)[O-])ccc3C)[nH]2)cc1OC | 1 | 2 | 65* | 0.53 | i
O=C(NCc1ccco1)c1ccc([N+](=O)[O-])o1 | 3 | 8 | 63* | -1.2 | i
CCc1ccc(-c2cc(C(F)(F)F)n3nc(C(=O)Nc4c(C)nn(Cc5ccccc5C)c4C)cc3n2)s1 | 3 | 2 | 16 | 0.99 | i
O=C(N/N=C/c1ccc([N+](=O)[O-])s1)c1cccc(Br)c1 | 3 | 12 | 100* | -1.1 | i
O=C(Nc1ccc(Cl)cn1)C1CCCN1S(=O)(=O)c1cccc2ccccc12 (stereo not given) | 5 | nt | 1 | -0.51 | i
COc1cccc(NC(=S)N(CCc2c(C)[nH]c3ccc(C)cc23)Cc2cccs2)c1 | 2 | -5 | 78* | 2 | nt
O=C(NC(=S)Nc1ccccc1N1CCCC1)c1ccc(-c2cccc([N+](=O)[O-])c2)o1 | 4 | 5 | 13 | -0.56 | i
O=[N+]([O-])c1ccc(NC(=S)NCCc2ccccc2)cc1 | 2 | -7 | 74* | -0.88 | i
Cc1ccc(C)c(OCCCC(=O)N2CCOCC2)c1 | 2 | 0 | -4 | 0.84 | i
COc1cc(C2=NOC(C(=O)NCc3ccc(F)cc3)C2)cc(OC)c1OC (stereo not given) | 24* | 73* | -2 | 1.2 | nt
COc1ccc(NC(=O)CN2CCCCC2)cc1 | 4 | nt | -7 | -0.6 | i
FC(F)Oc1ccc(-c2c[n+]3c(n2-c2ccccc2)CCCCC3)cc1 | nt | 0 | nt | 0.37 | i
CN(C)S(=O)(=O)c1cccc(NC(=O)CCc2c[nH]c3ccccc23)c1 | 2 | 0 | 2 | -0.25 | i
SMILES | MT stabilizer | bCat nuc transl | Lmaj promast | Dynein cargo inh | HSV augment
Cc1ccc(-c2nn3c(C)nnc3c3ccccc23)cc1S(=O)(=O)NCc1ccco1 | 2 | 2 | 43 | -0.08 | i
O=C1NC(c2ccccc2)C(C(=O)c2cccs2)C(O)(C(F)(F)F)N1 (stereo not given) | 1 | -6 | -3 | 0.21 | i
O=C(NNC(=O)c1csc(-c2cccnc2)n1)c1ccccc1 | nt | 0 | nt | 0.28 | i
Cc1csc(NC(=O)CSc2nnc3c4ccccc4nc(C(C)(C)C)n23)n1 | 46* | 58* | 8 | -0.13 | i
O=[N+]([O-])c1cccc(C(=Nc2ccccc2)NO)c1 | 3 | nt | 3 | 0.28 | i
CCOc1c(Cl)cc(CNCc2ccncc2)cc1OC | 6 | -6 | 84* | 0.26 | i
Cc1ccccc1OCC(O)Cn1c(=N)n(CCN2CCOCC2)c2ccccc21 (stereo not given) | 5 | -4 | 51*! | 2.1 | i
O=C(Nc1ccccc1)OCCN1CCN(Cc2ccccc2)CCC1=O | 3 | nt | 3 | 3 | i
CCCCCCCCCCCCCCCCn1cc[n+](CC(C)=O)c1 | 58 | 25 | 100* | 0.45 | i
CC(C)(C)c1ccc(OCCNC(=S)NC(=O)c2cccnc2)cc1 | 3 | -4 | 53* | -0.031 | i
COc1ccccc1Cn1c(=O)c2ccccc2n2c(SCc3csc(C)n3)nnc12 | 3 | -4 | 5 | -0.16 | i
COc1ccc(C(=O)N2CCCC(c3nc(-c4ccc(OC)c(OC)c4)no3)C2)c(OC)c1 (stereo not given) | 5 | -3 | 87* | -0.31 | i
CN1CCN(c2ccc(NC(=O)c3ccc4c(c3)OCCO4)cc2)CC1 | 2 | -1 | 4 | 1.1 | i
CCOc1cc(CNC2CCCC2)cc(Cl)c1OCc1ccc(F)cc1 | 2 | -3 | 100* | 0.38 | nt
COc1ccc(NC(=S)N(CCCN2CCOCC2)Cc2ccco2)cc1 | 2 | nt | -8 | -0.25 | i
CCN1CCN(c2nc(Nc3ccc(C)c(C)c3)nc(N)c2[N+](=O)[O-])CC1 | 7 | 1 | 4 | -0.17 | i
CCc1ccc(NC(=O)N(CCCN2CCOCC2)C(C)c2cc3cccc(OC)c3o2)cc1 (stereo not given) | 4 | 0 | 54* | 1.4 | i
Fc1ccccc1NC(=S)N1CCN(C/C=C/c2ccccc2)CC1 | 2 | 4 | 0 | -0.61 | i
O=C(c1cc(F)c(F)cc1Cl)N1CCN(c2ccc([N+](=O)[O-])c3ncccc23)CC1 | 2 | -5 | 57* | 0.18 | i
CC(C)c1ccccc1NC(=O)COC(=O)c1cc(=O)[nH]c(=O)[nH]1 | 6 | 0 | -7 | 0.4 | i
CC1Cc2ccccc2N1C(=O)CNCCCN(C)C (stereo not given) | 1 | -4 | -1 | -0.8 | nt
COc1cccc(-n2nnc3c(=O)n(CC(=O)N4CCC(Cc5ccccc5)CC4)cnc32)c1 | 4 | 1 | 94* | -1.5 | i
CCN(c1cccc(C(F)(F)F)c1)S(=O)(=O)c1ccc2c(c1)CCN2C(C)=O | 7 | -3 | 60* | 0.058 | i
COc1cc(/C=N/NC(=O)CC2(C)OCCCO2)ccc1OCc1ccccc1 | 2 | -1 | 2 | 0.24 | i
Cc1ccc(NC(=O)C2C3CCCC2C3c2ccccc2)c(C)c1 (stereo not given) | 2 | nt | 84* | 1.4 | i
O=C(NCC1CCCO1)c1cc2ccccc2[nH]1 (stereo not given) | 5 | -8 | -11 | 0.16 | i
c1ccc(-n2ncc3c(N4CCN(CCOc5cccc6ccccc56)CC4)ncnc32)cc1 | 1 | nt | 99* | -1.4 | i
Oc1ccccc1CN1CCCN(Cc2ccccc2O)C1 | 3 | 1 | 31 | -0.079 | i
COc1cc(OC)c(OC)cc1/C=N/Nc1ncnc2c1[nH]c1ccccc12 | 5 | 7 | 61* | -0.5 | i
COC(=O)CCC(=O)Nc1sc(C)c(C)c1C(N)=O | 3 | 2 | -8 | -0.65 | i
